The record followed here is ChEMBL document CHEMBL3421612, “Identification of an anti-inflammatory derivative with anti-cancer potential: The impact of each of its structural components on inflammatory responses in macrophages and bladder cancer cells” (2015).

Calls of active or inactive are those of the source. The calls are words filed in the database; no cut-off is given here.

Test [1] has as its system MB49-I. The experiment in a line: (§1) Antiinflammatory activity against mouse MB49-I cells assessed as inhibition of IFN-gamma/TNFalpha-NO production pretreated at 50 uM after 24 hrs by Griess reaction relative to vehicle treated control. The class given is functional. The gist of the method: (§2)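 Cells seeded at 25 × 10³ per well, pretreated 3 h with test agents, washed twice with 10% FBS RPMI-1640, then stimulated 24 h with IFNγ plus TNFα. NO was quantified as nitrite using the Griess reaction (sulfanilic acid diazotization coupled to N-(1-naphthyl)ethylenediamine), absorbance at 548 nm, compared with cytokine-only control cells.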

Test [2] deals with MB49-I. Briefly: (§3) Antiinflammatory activity against mouse MB49-I cells assessed as inhibition of IFN-gamma/TNFalpha-NO production pretreated at 10 uM after 24 hrs by Griess reaction relative to vehicle treated control. It is filed as functional. The gist of the method: as §2
Background: Griess reagent forms a coloured azo dye with nitrite.

Test [3] can be described thus: as §1. The class given is functional. The gist of the method:
as §2

Test [4] concerns THP-1. Briefly: Reduction in IFN-gamma-induced STAT1 phosphorylation in human THP1 cells assessed as fold decrease at 50 uM after 30 mins by densitometric analysis relative to vehicle treated control. The class given is functional. Particulars: THP-1, 0.5 h. A digest of the protocol:
(§4)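 PMA-differentiated THP1 macrophages at 750 × 10³ cells/mL were pretreated 30 min with DMSO or compound at 10 or 50 μM, washed, then harvested immediately or after 30 min of 50 U/mL IFNγ (pSTAT1) or 25 ng/mL IL6 (pSTAT3). Lysates were run on reducing SDS-PAGE and immunoblotted for pSTAT1/pSTAT3, with blots reprobed for total STAT; phosphorylation was expressed as fold induction.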

Test [5] can be described thus: Reduction in IFN-gamma-induced MHC2 expression in human THP1 cells assessed as fold decrease pretreated at 25 uM after 48 hrs by flow cytometry relative to vehicle treated control. The class given is functional, cell-based. Particulars: THP-1. A digest of the protocol:
(§5)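 PMA-differentiated GFP-THP1 macrophages at 750 × 10⁴ cells/mL were pretreated 3 h with DMSO or compound, then left untreated or stimulated 48 h with 50 U/mL IFNγ. Surface CD40 and MHC-II were quantified by flow cytometry as fold change versus resting cells.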

Test [6] deals with THP-1. Briefly: Reduction in IFN-gamma-induced STAT1 phosphorylation in human THP1 cells assessed as fold decrease at 10 uM after 30 mins by densitometric analysis relative to vehicle treated control. The class given is functional. The conditions noted are these: THP-1, 0.5 h. A digest of the protocol:
as §4

A short description of test [7]: as §3. It is filed as functional. A digest of the protocol: as §2
Test [8] has as its system MB49-I. The experiment in a line: (§6) Antiproliferative activity against mouse MB49-I cells assessed as induction of IFN-gamma/TNFalpha-induced loss of cell viability at 50 uM after 24 hrs by MTT assay relative to control. The class given is functional. A digest of the protocol: (§7)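 MB49-I cells plated at 5 × 10³ per well and cultured 24 h. Pretreated 3 h with DMSO or compound at 0–50 μM, then incubated 24 h with or without IFNγ plus TNFα. MTT added for 3 h, solubilized overnight in 10% SDS/10 mM HCl, and absorbance read at 580 nm.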
(Tetrazolium dyes change colour on reduction, which living cells bring about.)

Test [9] has as its system J774.A1. The experiment in a line: Reduction in IFN-gamma/TNFalpha-induced NO production in mouse J774A.1 cells pretreated at 50 uM measured for 24 hrs by Griess reaction relative to vehicle treated control. It is filed as functional. A digest of the protocol: as §2
In test [10] the test system is MB49-I. The experiment in a line: (§8) Antiproliferative activity against mouse MB49-I cells assessed as induction of IFN-gamma/TNFalpha-induced loss of cell viability at 25 uM after 24 hrs by MTT assay relative to control. The class given is functional. The gist of the method: as §7
Test [11] has as its system THP-1. Briefly: Reduction in IL6-induced STAT3 phosphorylation in human THP1 cells assessed as fold decrease at 50 uM after 30 mins by densitometric analysis relative to vehicle treated control. The class given is functional. The conditions noted are these: THP-1, 0.5 h. A digest of the protocol: as §4
A short description of test [12]: Reduction in IFN-gamma-induced CD40 expression in human THP1 cells assessed as fold decrease pretreated at 25 uM after 48 hrs by flow cytometry relative to vehicle treated control. The class given is functional, cell-based. The conditions noted are these: THP-1. The gist of the method:
as §5

Test [13] relates to MB49-I. The experiment in a line: (§9) Antiproliferative activity against mouse MB49-I cells assessed as induction of IFN-gamma/TNFalpha-induced loss of cell viability at 37.5 uM after 24 hrs by MTT assay relative to control. The class given is functional. A digest of the protocol:
as §7

For test [14], the system named is THP-1. The experiment in a line: Reduction in IL6-induced STAT3 phosphorylation in human THP1 cells assessed as fold decrease at 10 uM after 30 mins by densitometric analysis relative to vehicle treated control. The class given is functional. Particulars: THP-1, 0.5 h. A digest of the protocol:
as §4

In test [15] the test system is MB49-I. The experiment in a line: Antiproliferative activity against mouse MB49-I cells assessed as induction of IFN-gamma/TNFalpha-induced loss of cell viability at 10 uM after 24 hrs by MTT assay relative to control. The class given is functional, cell-based. The gist of the method:
as §7

The subject of test [16] is J774.A1. Briefly: Reduction in IFN-gamma/TNFalpha-induced NO production in mouse J774A.1 cells pretreated at 10 uM measured for 24 hrs by Griess reaction relative to vehicle treated control. It is filed as functional. The gist of the method:
as §2

Test [17] in a line: Reduction in IFN-gamma-induced MHC2 expression in human THP1 cells assessed as fold decrease pretreated at 10 uM after 48 hrs by flow cytometry relative to vehicle treated control. It is filed as functional, cell-based. The conditions noted are these: THP-1. The gist of the method:
as §5
A general note: Flow cytometry measures light scatter and fluorescence of single cells or particles in a stream.

Test [18] can be described thus: Reduction in IFN-gamma-induced CD40 expression in human THP1 cells assessed as fold decrease pretreated at 10 uM after 48 hrs by flow cytometry relative to vehicle treated control. It is filed as functional, cell-based. The conditions noted are these: THP-1. The gist of the method:
as §5

The nature of test [19]: as §6. The class given is functional. The gist of the method:
as §7

Test [20] can be described thus: as §8. It is filed as functional. A digest of the protocol:
as §7

Test [21] is described as follows: as §9. The class given is functional. The gist of the method: as §7

The term inhibition denotes the drop in the measured response relative to a control, in per cent. For the compound `O=C(O)/C=C\C(=O)Nc1ccccc1`, the inhibition entry in test [1] and in [2] was “inactive” in each case.

Consider `Nc1ccc(C(=O)O)cc1`, for which the inhibition entry in [1] and in test [2] was “inactive” throughout.

With `NNC(=O)c1ccc(N2C(=O)C=CC2=O)cc1`, the inhibition at 50 µM in test [3] is 72%; in [4], 66%; in test [9] it was 69%; in test [11], 38%. The inhibition in test [5] amounted to 23%; in [12], 43%. In addition, the inhibition at 10 µM in [6] was 16%; in test [7] it was 21%; in [14], 15%; in [16], 24%. For the same compound, the inhibition result in test [8], in [10] and in test [13] was “inactive” throughout. For the same compound, in test [15], the outcome was inactive.

As for `O=C1C=CC(=O)O1`, the inhibition result in test [1] and in test [2] was “inactive” each time.

For `O=C(O)/C=C\C(=O)Nc1ccc(C(=O)O)cc1`, the inhibition result in test [1] and in [2] was “inactive” in each case.

With `O=C(O)c1ccc(N2C(=O)C=CC2=O)cc1`, the inhibition result in [1] and in test [2] was “inactive” throughout.

Take `CC(C)(C)OC(=O)NNC(=O)c1ccc(N2C(=O)C=CC2=O)cc1`: the inhibition in test [17] is 49%; in test [18], 87%. Also, the inhibition at 50 µM in test [3] was found to be 81%; in test [4], 71%; in [19], 50%; in test [9], 91%; in [11], 85%. In addition, the inhibition at 10 µM in [6] was 38%; in test [7], 40%; in test [14] it was 64%; in test [16] it was 46%. Further, in test [20], the inhibition at 25 µM came out at 19%. Moreover, in [21], the inhibition at 37.5 µM worked out at 45%. Moreover, the outcome in [15] was inactive.

In the case of `O=C1C=CC(=O)N1c1ccccc1`, the inhibition entry in test [1] and in test [2] was “inactive” each time.

As to `CC(C)(C)OC(=O)NNC(=O)c1ccccc1`, the outcome in test [1] and in test [2] was inactive.
